# According to ChEMBL document CHEMBL1133631, “Synthesis of potent agonists of the D-myo-inositol 1,4, 5-trisphosphate receptor based on clustered disaccharide polyphosphate analogues of adenophostin A” (J Med Chem, 2000):
# What was measured:
# [1] = Hill coefficient for equilibrium binding was evaluated (Inositol 1,4,5-trisphosphate receptor)
# Method in brief: (§1)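 Membranes from livers of male Wistar rats were Percoll-purified. A 0.1 mg protein sample in 50 mM Tris, 1 mM EGTA, pH 8.3 was incubated 5 min at 4 °C with [³H]IP₃ (45 nCi, 40 Ci/mmol) and competing ligand. The incubation was stopped by centrifugation, and pellets were scintillation-counted. Parameters came from logistic fits. Nonspecific binding was 10–15%. Triplicate, means ± SEM.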
# [2] = Binding affinity was measured by equilibrium competing with [3H]IP3 (Inositol 1,4,5-trisphosphate receptor); method in brief: as §1
# [3] = test system: IP3 receptor (Rattus norvegicus); assay: Maximal Ca+ release response was determined from permeabilized rat hepatocyte assay
# [4] = Concentration response relationship was used to measure half-maximally effective agonist concentration.; assay type: functional
# Method in brief: (§2)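 Saponin-permeabilized hepatocytes (10⁶ cells·mL⁻¹, 10 µg·mL⁻¹ saponin) loaded to steady state with ⁴⁵Ca²⁺ (20 µCi·mL⁻¹) for 5 min at 37 °C in cytosol-like medium (free Ca²⁺ 200 nM, 7.5 mM ATP, FCCP, PIPES pH 7.0). Cells diluted 5-fold into ATP-free medium with 1.25 µM thapsigargin; ligand added after 15 s, stores filtered 60 s later. Logistic fits gave maximal response, EC50 and Hill slope; means ± SEM.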
# [5] = compound was tested and the Ratio of EC50 and Kd was found out.; assay type: functional
# [6] = test system: IP3 receptor (Rattus norvegicus); assay: [Ca2+] release with 10 uM was measured by non-specific binding method.
# [7] = Hill coefficient for [Ca2+] release was evaluated; assay type: functional; method in brief: as §2
# [8] = Ratio of EC50 and Kd; assay type: functional
# [9] = test system: IP3 receptor (Rattus norvegicus); assay: Concentration response relationship was fitted to logistic equations using kaleidagraph software from which maximal response was measured.
Structure (SMILES),Hill slope [1],Kd [2] [µM],Max response [3] [%],EC50 [4] [µM],Ratio [5],IP3-sensitive Ca2+ stores [6] [%],Hill slope [7],Ratio [8],Max response [9] [%]
O=P(O)(O)OC1[C@@H](OP(=O)(O)O)C(CO)O[C@@H](O[C@@H]2[C@H](OP(=O)(O)O)C(OCCCc3ccccc3)O[C@@H]2CO)[C@H]1O (stereo partly specified),1.16,0.0031,34,0.381,123,87,3.9,–,–
CCCOC1O[C@H](CO)[C@H](O[C@@H]2OC(CO)[C@H](OP(=O)(O)O)C(OP(=O)(O)O)[C@@H]2O)[C@@H]1OP(=O)(O)O (stereo partly specified),0.97,0.0047,42,0.491,104,87,2.1,–,–
O=P(O)(O)OC1[C@@H](OP(=O)(O)O)C(CO)O[C@@H](O[C@@H]2[C@H](OP(=O)(O)O)C(OCCCc3ccc(CCCOC4O[C@H](CO)[C@H](O[C@@H]5OC(CO)[C@H](OP(=O)(O)O)C(OP(=O)(O)O)[C@@H]5O)[C@@H]4OP(=O)(O)O)cc3)O[C@@H]2CO)[C@H]1O (stereo partly specified),0.95,0.0036,–,0.215,–,92,2.2,60,31
O=P(O)(O)OC1[C@@H](OP(=O)(O)O)C(O)C(O)[C@@H](OP(=O)(O)O)[C@H]1O (stereo partly specified),0.88,0.0017,–,0.201,–,–,2.9,120,32
O=P(O)(O)OC1[C@@H](OP(=O)(O)O)C(CO)O[C@@H](O[C@@H]2[C@H](OP(=O)(O)O)C(OCCCc3cc(CCCOC4O[C@H](CO)[C@H](O[C@@H]5OC(CO)[C@H](OP(=O)(O)O)C(OP(=O)(O)O)[C@@H]5O)[C@@H]4OP(=O)(O)O)c(CCCOC4O[C@H](CO)[C@H](O[C@@H]5OC(CO)[C@H](OP(=O)(O)O)C(OP(=O)(O)O)[C@@H]5O)[C@@H]4OP(=O)(O)O)cc3CCCOC3O[C@H](CO)[C@H](O[C@@H]4OC(CO)[C@H](OP(=O)(O)O)C(OP(=O)(O)O)[C@@H]4O)[C@@H]3OP(=O)(O)O)O[C@@H]2CO)[C@H]1O (stereo partly specified),1.04,0.0043,–,0.161,–,101,2.1,37,42
CO[C@@H]1O[C@H](CO)[C@@H](O[C@H]2O[C@@H](CO)[C@@H](OP(=O)(O)O)[C@H](OP(=O)(O)O)[C@@H]2O)[C@H]1OP(=O)(O)O,0.99,0.0044,33,0.484,110,89,3.4,–,–
